Here are results for 20 compounds from ChEMBL document CHEMBL5357072, “Structural Modification of Noscapine via Photoredox/Nickel Dual Catalysis for the Discovery of S-Phase Arresting Agents” (ACS Med Chem Lett, 2024).

One assay concerns U-251. As to the kind of experiment: Antiproliferative activity against human U-251 cells assessed as cell growth inhibition at 10 uM incubated for 48 hrs by CCK8 assay relative to control. It is filed as functional. The conditions noted are these: read-out: GI. The essentials: (§1)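 Single-concentration screen of six cancer cell lines. Cells were exposed to 10 μM compound and growth was measured by CCK-8 assay. Results are reported as inhibition rate at 10 μM.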
A general note: Tetrazolium assays rely on reduction of a dye to a coloured formazan, in cell work by metabolically active cells.

For the next assay, the system named is A549. Briefly: Antiproliferative activity against human A549 cells assessed as cell growth inhibition at 10 uM incubated for 48 hrs by CCK8 assay relative to control. Format: functional. The conditions noted are these: read-out: GI. The essentials:
as §1

Assay [1] concerns NB-4. As to the kind of experiment: Antiproliferative activity against human NB4 cells assessed as cell growth inhibition at 10 uM incubated for 48 hrs by CCK8 assay relative to control. Format: functional. The settings on record: read-out: GI. The essentials: as §1
Assay [2] concerns MOLM-13. Briefly: Antiproliferative activity against human MOLM-13 cells assessed as cell growth inhibition at 10 uM incubated for 48 hrs by CCK8 assay relative to control. The conditions noted are these: read-out: GI. Format: functional. The essentials: as §1
For another assay, the system named is HeLa. Briefly: Antiproliferative activity against human HeLa cells assessed as cell growth inhibition at 10 uM incubated for 48 hrs by CCK8 assay relative to control. The settings on record: read-out: GI. It is filed as functional. The procedure, abridged: as §1
For assay [3], the system named is JeKo-1. Briefly: Antiproliferative activity against human JeKo-1 cells assessed as cell growth inhibition at 10 uM incubated for 48 hrs by CCK8 assay relative to control. It is filed as functional. The settings on record: read-out: GI. The procedure, abridged:
as §1

Assay [4] has as its system JeKo-1. Briefly: Antiproliferative activity against human JeKo-1 cells assessed as inhibition of cell growth incubated for 48 hrs by CCK8 assay. The conditions noted are these: JeKo-1, 48 h. Format: functional, cell-based. The procedure, abridged: (§2)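 CCK-8 growth-inhibition assay in the malignant haematological lines MOLM-13, NB4 and Jeko-1 and in normal PBMC. Cells were treated across a range of doses and IC50 taken as the half-maximal growth-inhibitory concentration. Data are mean ± SD of triplicate samples, and experiments were repeated at least three times.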

For assay [5], the system named is NB-4. Briefly: Antiproliferative activity against human NB4 cells assessed as inhibition of cell growth incubated for 48 hrs by CCK8 assay. It is filed as functional, cell-based. The conditions noted are these: NB-4, 48 h. The essentials:
as §2

The test system of assay [6] is MOLM-13. Briefly: Antiproliferative activity against human MOLM-13 cells assessed as inhibition of cell growth incubated for 48 hrs by CCK8 assay. It is filed as functional, cell-based. The settings on record: MOLM-13, 48 h. The procedure, abridged: as §2

A word on the IC50: it is the concentration needed to halve the response being measured.

In the case of `COc1ccc2c(c1OC)C(=O)O[C@@H]2[C@H]1c2c(c(C34C[C@H]5C[C@H](C3)C[C@@H](C4)C5)c3c(c2OC)OCO3)CCN1C(=O)OC(C)(C)C`, the inhibition of growth at 10 µM was less than 5% in the assay with U-251; less than 5% with A549; less than 5% with NB-4 [1]; 17.6% in the assay with MOLM-13 [2]; less than 5% in the assay with HeLa; less than 5% in the assay with JeKo-1 [3].
In the case of `COc1ccc2c(c1OC)C(=O)O[C@@H]2[C@H]1c2c(c(C3CC4CCC3C4)c3c(c2OC)OCO3)CCN1C(=O)OC(C)(C)C` (stereo not given in full), the inhibition of growth at 10 µM in the assay on U-251 is less than 5%; with A549, less than 5%; with NB-4 [1], 15%; with MOLM-13 [2], 48.6%; in the assay on HeLa, less than 5%; with JeKo-1 [3], less than 5%.
Take `CCCCc1c2c(c(OC)c3c1OCO3)[C@H]([C@H]1OC(=O)c3c1ccc(OC)c3OC)N(C(=O)OC(C)(C)C)CC2`: the inhibition of growth at 10 µM in the assay with U-251 was less than 5%; in the assay with A549 it was less than 5%; with NB-4 [1] it was 10%; in the assay on MOLM-13 [2], 48.6%; with HeLa, less than 5%; in the assay with JeKo-1 [3] it was 11.4%.
In the case of `COc1ccc2c(c1OC)C(=O)O[C@@H]2[C@H]1c2c(c(C3CCC3)c3c(c2OC)OCO3)CCN1C(=O)OC(C)(C)C`, the inhibition of growth at 10 µM in the assay on U-251 was less than 5%; in the assay on A549, less than 5%; in the assay with NB-4 [1], 13.5%; in the assay with MOLM-13 [2], 40.4%; in the assay with HeLa, less than 5%; with JeKo-1 [3], less than 5%.
On to `COc1ccc2c(c1OC)C(=O)O[C@@H]2[C@H]1c2c(c(CC3CN(C(=O)OCc4ccccc4)C3)c3c(c2OC)OCO3)CCN1C`, for which the values for the IC50 in the assay on JeKo-1 [4], in the assay with NB-4 [5] and in the assay on MOLM-13 [6] were 5.11 µM, 10.7 µM and 4.37 µM, respectively.
Take `COc1ccc2c(c1OC)C(=O)O[C@@H]2[C@H]1c2c(c(C3CCCC3)c3c(c2OC)OCO3)CCN1C(=O)OC(C)(C)C`: the inhibition of growth at 10 µM with U-251 was less than 5%; with A549, less than 5%; in the assay with NB-4 [1], 11.6%; in the assay on MOLM-13 [2] it was 40%; with HeLa, less than 5%; in the assay on JeKo-1 [3] it was 5.81%.
In the case of `COc1ccc2c(c1OC)C(=O)O[C@@H]2[C@H]1c2c(c(C3CCCCCC3)c3c(c2OC)OCO3)CCN1C(=O)OC(C)(C)C`, the inhibition of growth at 10 µM in the assay with U-251 is 20.5%; in the assay with A549, less than 5%; in the assay with NB-4 [1], less than 5%; in the assay on MOLM-13 [2], 39.4%; in the assay on HeLa, less than 5%; in the assay on JeKo-1 [3] it was 10.3%.
With `COc1ccc2c(c1OC)C(=O)O[C@@H]2[C@H]1c2c(c(CC3CN(C)C3)c3c(c2OC)OCO3)CCN1C`, the IC50 in the assay on JeKo-1 [4], with NB-4 [5] and in the assay with MOLM-13 [6] was more than 20 µM in each case.
Regarding `COc1ccc2c(c1OC)C(=O)O[C@@H]2[C@H]1c2c(c(C3CCC(C)(C)CC3)c3c(c2OC)OCO3)CCN1C(=O)OC(C)(C)C`, the inhibition of growth at 10 µM with U-251 was less than 5%; in the assay with A549 it was less than 5%; in the assay on NB-4 [1] it was 29.6%; in the assay with MOLM-13 [2], 47.6%; in the assay on HeLa, less than 5%; in the assay on JeKo-1 [3], 7.49%.
`COc1ccc2c(c1OC)C(=O)O[C@@H]2[C@H]1c2c(c(CC3CC3)c3c(c2OC)OCO3)CCN1C(=O)OC(C)(C)C`: the inhibition of growth at 10 µM was less than 5% in the assay with U-251; less than 5% with A549; 8.2% with NB-4 [1]; 43.6% in the assay with MOLM-13 [2]; less than 5% in the assay on HeLa; less than 5% in the assay with JeKo-1 [3].
Take `COc1ccc2c(c1OC)C(=O)O[C@@H]2[C@H]1c2c(c(CCCc3ccccc3)c3c(c2OC)OCO3)CCN1C(=O)OC(C)(C)C`: the inhibition of growth at 10 µM was less than 5% in the assay on U-251; less than 5% in the assay on A549; 25.1% in the assay with NB-4 [1]; 63.2% in the assay on MOLM-13 [2]; less than 5% with HeLa; 13.7% in the assay with JeKo-1 [3].
Take `CCNC(=O)N1CCc2c(CC3CN(C(=O)OCc4ccccc4)C3)c3c(c(OC)c2[C@@H]1[C@H]1OC(=O)c2c1ccc(OC)c2OC)OCO3`: the figures for the IC50 with JeKo-1 [4], in the assay on NB-4 [5] and with MOLM-13 [6] were 6.97 µM, 10.4 µM and 6.47 µM, respectively.
As to `COc1ccc2c(c1OC)C(=O)O[C@@H]2[C@H]1c2c(c(C3CCCCC3)c3c(c2OC)OCO3)CCN1C(=O)OC(C)(C)C`, the inhibition of growth at 10 µM is less than 5% in the assay with U-251; less than 5% in the assay on A549; 6.53% in the assay on NB-4 [1]; 46.1% with MOLM-13 [2]; less than 5% in the assay with HeLa; less than 5% with JeKo-1 [3].
As for `COc1ccc2c(c1OC)C(=O)O[C@@H]2[C@@H]1NCCc2c(CC3CN(C(=O)OCc4ccccc4)C3)c3c(c(OC)c21)OCO3`, the IC50 with JeKo-1 [4] turned out to be 7.57 µM; in the assay on NB-4 [5] it was 13.2 µM; with MOLM-13 [6], 7.78 µM.
For `COc1ccc2c(c1OC)C(=O)O[C@@H]2[C@H]1c2c(c(CC3CN(C(C)=O)C3)c3c(c2OC)OCO3)CCN1C`, in that order: more than 20 µM, more than 20 µM and more than 20 µM.
`COc1ccc2c(c1OC)C(=O)O[C@@H]2[C@H]1c2c(c(CC3CCC3)c3c(c2OC)OCO3)CCN1C(=O)OC(C)(C)C`: the inhibition of growth at 10 µM in the assay with U-251 is less than 5%; in the assay on A549 it was less than 5%; in the assay with NB-4 [1], 8.8%; in the assay on MOLM-13 [2], 53.1%; with HeLa, less than 5%; with JeKo-1 [3] it was 6.67%.
In the case of `COc1ccc2c(c1OC)C(=O)O[C@@H]2[C@H]1c2c(c(CC3CCCCC3)c3c(c2OC)OCO3)CCN1C(=O)OC(C)(C)C`, the inhibition of growth at 10 µM was less than 5% with U-251; less than 5% in the assay on A549; less than 5% in the assay on NB-4 [1]; 29.3% with MOLM-13 [2]; less than 5% in the assay with HeLa; less than 5% with JeKo-1 [3].
Consider `CCC(C)Cc1c2c(c(OC)c3c1OCO3)[C@H]([C@H]1OC(=O)c3c1ccc(OC)c3OC)N(C(=O)OC(C)(C)C)CC2` (stereo not given in full), for which the inhibition of growth at 10 µM in the assay with U-251 is less than 5%; in the assay with A549, less than 5%; in the assay with NB-4 [1] it was 9.33%; in the assay with MOLM-13 [2] it was 51.2%; in the assay on HeLa, 6.92%; in the assay with JeKo-1 [3], 24%.
Turning to `COc1ccc2c(c1OC)C(=O)O[C@@H]2[C@H]1c2c(c(CC3CCCC3)c3c(c2OC)OCO3)CCN1C(=O)OC(C)(C)C`, the inhibition of growth at 10 µM in the assay with U-251 was 12%; with A549, less than 5%; in the assay with NB-4 [1], 20.8%; in the assay with MOLM-13 [2] it was 51.3%; in the assay on HeLa it was less than 5%; in the assay with JeKo-1 [3] it was 6.68%.
On to `Nc1ccn([C@@H]2O[C@H](CO)[C@@H](O)C2(F)F)c(=O)n1` [GEMCITABINE], for which the inhibition of growth at 10 µM with U-251 came out at 69.7%; in the assay with A549 it was 62.3%; with NB-4 [1], 95.7%; with MOLM-13 [2] it was 74.1%; with HeLa it was 61.4%; in the assay on JeKo-1 [3], 65.2%.
